PREPL inh: human PREPL enzyme inhibition; inhibition, % at 5.96 µM; recombinant PREPL, fluorescence polarization activity-based probe; 0.68% of 320,000 active; Q4J6C6; AID 2751; in the data active = inhibition above about 43%
ALR inh: human ALR oxidase inhibition via reduced H2O2. P55789. purified ALR, DTT oxidation, H2O2 HRP-luminol luminescence. inhibition, % (no concentration beside the values). 3.8% of 290,000 active. AID 485317;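 active = mean replicate inhibition above about 79%, with every replicate also reaching it, limit read from the data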
Rin1-Abl PPI inh: human Rin1-Abl interaction inhibition; TR-FRET Rin1/Abl binding, biochemical; inhibition, % at 7.35 µM; 0.4% of 360,000 active; AID 588664; in the data active = inhibition above about 5%, passing the limit was not always enough
UBC9 SUMO inh: blocks human SUMOylation mediated by UBC9. AID 2006. 0.36% of 290,000 active. inhibition, % at 35 µM. P63279. HTRF SUMOylation assay, SAE1/SAE2 + UBC9, in vitro; in the data active = inhibition above about 50%, passing the limit was not always enough
Target sequence (P63279 whole entry, looked up): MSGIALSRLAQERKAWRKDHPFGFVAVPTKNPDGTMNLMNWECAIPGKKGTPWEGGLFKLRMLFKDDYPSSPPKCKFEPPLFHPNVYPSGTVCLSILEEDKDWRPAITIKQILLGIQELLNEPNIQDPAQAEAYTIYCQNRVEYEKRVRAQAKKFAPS
UBC13 inh: human UBC13 polyubiquitination inhibition; UBC13 polyubiquitin chain formation, TR-FRET; 0.47% of 330,000 active; P61088; inhibition, % at 20 µM; in the data active = inhibition above about 45%, passing the limit was not always enough
Target sequence (P61088 whole entry, looked up): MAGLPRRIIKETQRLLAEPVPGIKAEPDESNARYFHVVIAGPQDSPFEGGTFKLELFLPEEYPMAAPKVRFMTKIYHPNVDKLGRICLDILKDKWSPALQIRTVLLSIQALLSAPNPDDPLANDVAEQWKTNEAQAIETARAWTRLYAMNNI
RBBP9 inhibitor: inhibitors of human serine hydrolase RBBP9; inhibition, % at 7.94 µM; recombinant RBBP9, FP-Rh probe fluorescence polarization; O75884; 0.2% of 220,000 active;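 active = inhibition above the campaign mean of all tested compounds plus 3 SD, cut at about 14% in these data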
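Test system – recombinant human RBBP9 · Input – RBBP9 2.5 µM in dispensing solution, pre-mixing · Medium – Tris buffer pH 8.0, NaCl, Pluronic · Schedule – preincubation 30 min plus labeling 45 min at 25 °C · Measured by – fluorescence polarization · Measure – % inhibition · Controls – DMSO and no-protein wells · Replicates – one well per compound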
Of the large screens only hits and unclear results are named; the others gave an inactive call. In the library only some 4.3% were active in any assay of this set; here they are far more common.

OCCN1CCN(CCCN2c3ccccc3CCc3ccccc32)CC1	none (no result: PREPL inh, ALR inh, UBC9 SUMO inh, UBC13 inh, RBBP9 inhibitor)
COc1ccc(S(=O)(=O)N2CCN(c3cnccn3)CC2)cc1OC	none (no result: UBC9 SUMO inh, RBBP9 inhibitor)
O=C1C2C3C=CC(CO)(O3)C2C(=O)N1c1ccccc1-c1ccccc1 (stereo unspecified)	RBBP9 inhibitor 33.2
O=C(O)CCC(=O)c1ccc(C2CCCCCC2)cc1	none (no result: PREPL inh, ALR inh, UBC9 SUMO inh, UBC13 inh, RBBP9 inhibitor)
CCOc1cccc(-c2cc(C(=O)NN)[nH]n2)c1	ALR inh 79
CN(C)CCSc1nc(N)c2c3c(sc2n1)CN(C)CC3	ALR inh 99, UBC13 inh 75
Cc1csc(=Nc2ccccc2)n1CCCN1CCCC1=O	ALR inh 99
COc1ccc(/C=N/NC(=O)CNC(=O)c2ccc3c(c2)OCCO3)c(C(=O)O)c1OC	none (no result: RBBP9 inhibitor)
Cc1ccc(NC(=O)c2cnc(SCC(=O)NCC3CCCO3)n(C)c2=O)cc1C (stereo unspecified)	UBC13 inh 72 (no result: UBC9 SUMO inh, RBBP9 inhibitor)
O=C(N/N=C/c1ccccc1O)NC12CC3CC(CC(C3)C1)C2	none (no result: RBBP9 inhibitor)
CN(C)C(=S)Oc1ccccc1C1SCCS1	none (no result: PREPL inh, ALR inh, UBC9 SUMO inh, UBC13 inh, RBBP9 inhibitor)
Cc1ccc2nc(SCC(=O)N3CCN(c4ccccc4)CC3)[nH]c2c1	none (no result: ALR inh)
O=C(c1cccc(S(=O)(=O)Nc2ccc(F)cc2)c1)N1CCC1	none (no result: UBC9 SUMO inh, RBBP9 inhibitor)
COc1cccc(CCc2nnc(CCC(=O)N3CCN(Cc4ccccn4)CC3)o2)c1	none
Cc1noc(C)c1S(=O)(=O)NC(=O)C1(C)CCN1C(=O)CC(c1ccccc1)c1ccccc1 (stereo unspecified)	none (no result: PREPL inh, ALR inh, UBC9 SUMO inh, UBC13 inh, RBBP9 inhibitor)
CC(=O)c1ccc(-n2nnnc2SCC(=O)Nc2cccc(NC(=O)c3ccco3)c2)cc1	ALR inh 99.1
COCCn1nnnc1C(c1cccs1)N1CCN(c2cc(C)ccc2C)CC1 (stereo unspecified)	none
COCCNc1nc(NCCN2CCNC2=O)c2sc(-c3ccccc3)cc2n1	none (no result: PREPL inh, ALR inh, UBC9 SUMO inh, UBC13 inh, RBBP9 inhibitor)
CCn1cc(-c2ccccc2)c(C(=O)O)c1-c1ccc(OC)cc1	ALR inh 85 (no result: UBC9 SUMO inh, RBBP9 inhibitor)
CN1CCCC(C)(C(=O)Nc2ccc3scnc3c2)C1 (stereo unspecified)	none (no result: PREPL inh, ALR inh, UBC9 SUMO inh, UBC13 inh, RBBP9 inhibitor)
COc1cccc(NC(=O)CSCc2cc(=O)n3ccsc3n2)c1	ALR inh 99.1 (no result: RBBP9 inhibitor)
Cc1ccc(-c2nc3ccccc3o2)cc1NC(=O)c1ccc2c(c1)OCO2	UBC9 SUMO inh 58
Cc1[nH]c2ccccc2c1/C=N/Nc1nc2ccccc2[nH]1	PREPL inh 53
COc1ccc2c(c1)Cc1sc(NC(=O)c3cccnc3)nc1-2	UBC9 SUMO inh 90
Cn1c(-c2cccc(Br)c2)cnc1NCc1cccnc1	ALR inh 85
CN1CCN(CCCNC(=O)C2CCN(c3nnc(-n4cccc4)s3)CC2)CC1	none
CNC[C@@H]1Oc2ccc(NS(=O)(=O)c3ccc(Cl)cc3)cc2C(=O)N([C@H](C)CO)C[C@@H]1C	none (no result: UBC9 SUMO inh, RBBP9 inhibitor)
Cc1c(Cl)sn(-c2ccc(Cl)cc2)c1=O	none (no result: PREPL inh, ALR inh)
Cc1cc(C(=O)NNc2ccc(C)c(C)c2)no1	ALR inh 99.1
COc1ccc([N+](=O)[O-])cc1NC(=O)CC(c1ccccc1)c1ccccc1	none
C=CCn1c(-c2ccccc2[N+](=O)[O-])n[nH]c1=S	ALR inh 89.4
COc1cc(CNc2ccc(N3CCN(C(C)=O)CC3)cc2)ccc1OCc1ccccc1	ALR inh 99.2
COc1ccc2nc(NCc3ccccc3)[nH]c2c1	ALR inh 95
COc1cccc(Cn2cc(C)cc(NC(=O)NCc3ccccc3)c2=O)c1	none (no result: RBBP9 inhibitor)
O=C(Nc1cccn(Cc2cccc(F)c2)c1=O)NC1CCCCC1	UBC9 SUMO inh 99 (no result: ALR inh)
Fc1ccc(-c2nc3ccncc3[nH]2)cc1	none
COc1ccc(NC(=O)COC(=O)c2c(NC(C)=O)sc(C)c2C)cc1	none (no result: PREPL inh, ALR inh, UBC9 SUMO inh, UBC13 inh, RBBP9 inhibitor)
CN1C(=O)C2(OCC(CO)([N+](=O)[O-])CO2)c2ccccc21 (stereo unspecified)	none (no result: RBBP9 inhibitor)
C[n+]1c(/C=C/c2ccc(O)cc2)ccc2ccccc21	ALR inh 98.9 (no result: RBBP9 inhibitor)
O=[N+]([O-])c1ccc(CSCc2ccc([N+](=O)[O-])cc2)cc1	none (no result: PREPL inh, ALR inh, UBC9 SUMO inh, UBC13 inh, RBBP9 inhibitor)
O=C(Nc1ccc(F)cc1)c1ccc(C(=O)N2CCOCC2)cc1	ALR inh 99 (no result: UBC9 SUMO inh, RBBP9 inhibitor)
CCOCCc1nn2c(=O)cc(CSCC(=O)Nc3ccc(OC)cc3)nc2s1	none (no result: UBC9 SUMO inh, RBBP9 inhibitor)
